Publication PMC5892780 (RMD Open, 2018)

Tests used:
patients with gout = details: lesinurad 400 mg vs lesinurad 200 mg plus febuxostat or febuxostat alone; cited from earlier work
[1] = Plasma and urine PK of verinurad in the presence of febuxostat; format: in vivo, human; details: for Tmax: human, plasma, oral; for fe0-24: urine, geometric mean (95% CI)
humans = details: doses as low as 2.5 mg; cited from earlier work
adults with gout [2] = experiment: Serum urate; format: in vivo, human
Procedure, shortened: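 Gout patients were dosed orally once daily after a standardised breakfast, 7 days per treatment period. Serum was sampled at screening, baseline (day –1) and weekly for 4 weeks, within 30 min predose and at preset intervals up to 24 h postdose. Emax is the maximum percent change from baseline. A mixed-effects model used treatment and period as fixed effects, subject as random effect and baseline as covariate; data were pooled across cohorts.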

adults with gout [3] = experiment: Urinary uric acid pharmacodynamics; format: in vivo, human
Procedure, shortened: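 Total-catch urine was collected on day –1, then weekly for 4 weeks, in 1 h up to 2 or 10 h intervals. On collection days subjects drank 240 mL water on waking, 240 mL with the dose, ~160 mL/h for 12 h and 240 mL at 22 h. ReUR, AeUR, CLUR and FEUA were derived per time point per 24-h collection. Analysis used a mixed-effects model with baseline covariate.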

adults with gout [4] = experiment: Urinary xanthine and hypoxanthine excretion; format: in vivo, human; details: febuxostat 40 mg alone; urine
Procedure, shortened: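 Urine from gout patients on once-daily oral treatment (total catch, day –1 and weekly for 4 weeks, with a fixed water-loading schedule) was assayed for xanthine and hypoxanthine by LC/MS/MS. Assay performance was monitored with quality control samples prepared in blank matrix. These analytes served as a marker of the functional activity of the 40 mg partner-drug dose.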

[5] = Plasma PK of febuxostat alone or in the presence of verinurad; format: in vivo, human; details: for GMR AUC0-24 / GMR Cmax: GMR (90% CI)
Procedure, shortened: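 Adults with gout took the test compounds orally once daily, about 30 min after a standardised breakfast (approximately 650 kcal, 35% fat), in 7-day treatment periods. Blood was drawn weekly for 4 weeks, within 30 min predose and at intervals up to 24 h postdose. Plasma was separated by centrifugation, extracted by protein precipitation and analysed by LC/MS/MS. Cmax and AUC0-24 were compared by mixed-effects model (treatment fixed, subject random).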

adults with gout [6] = experiment: Safety assessment; format: in vivo, human; details: febuxostat 80 mg-alone group
Procedure, shortened: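 Subjects (sUA ≥8 mg/dL, creatinine clearance ≥60 mL/min) received colchicine 0.6 mg flare prophylaxis. Once-daily oral dosing with the test compounds was given after a standardised breakfast. Safety was monitored throughout and at day 42 (±2) follow-up: AEs coded by MedDRA V.17.0, clinical laboratory tests, vital signs, ECGs and physical examinations.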

[7] = febuxostat 40 mg + verinurad 2.5 mg vs febuxostat alone
[8] = febuxostat 40 mg + verinurad 5 mg vs febuxostat alone
[9] = febuxostat 40 mg + verinurad 20 mg vs febuxostat alone
[10] = febuxostat 80 mg + verinurad 2.5 mg vs febuxostat alone
[11] = febuxostat 80 mg + verinurad 5 mg vs febuxostat alone
[12] = febuxostat 80 mg + verinurad 10 mg vs febuxostat alone
[13] = febuxostat 80 mg + verinurad 15 mg vs febuxostat alone

O=C(O)CSc1nnc(Br)n1-c1ccc(C2CC2)c2ccccc12 [lesinurad]
Rates of renal adverse effects (patients with gout): increased rates of renal adverse effects

CC(C)(Sc1ccncc1-c1ccc(C#N)c2ccccc12)C(=O)O [verinurad]
Tmax ([1]; Median Tmax of verinurad, range over verinurad 2.5-20 mg with febuxostat 40 or 80 mg): 2.5 to 4 h
Tmax ([1]; Tmax, verinurad 2.5 mg + febuxostat 40 mg, median (range)): 3.5 h
Tmax ([1]; Tmax, verinurad 2.5 mg + febuxostat 80 mg, median (range)): 2.5 h
Tmax ([1]; Tmax, verinurad 5 mg + febuxostat 40 mg, median (range)): 3.5 h
Tmax ([1]; Tmax, verinurad 5 mg + febuxostat 80 mg, median (range)): 4 h
Tmax ([1]; Tmax, verinurad 10 mg + febuxostat 40 mg, median (range)): 3 h
Tmax ([1]; Tmax, verinurad 10 mg + febuxostat 80 mg, median (range)): 3 h
Tmax ([1]; Tmax, verinurad 15 mg + febuxostat 40 mg, median (range)): 3 h
Tmax ([1]; Tmax, verinurad 20 mg + febuxostat 40 mg, median (range)): 3 h
fe0-24 ([1]; verinurad 2.5 mg + febuxostat 40 mg): 0.661 (0.437 to 1.00) %
fe0-24 ([1]; verinurad 2.5 mg + febuxostat 80 mg): 0.622 (0.347 to 1.11) %
Verinurad Ae0-24 (amount excreted unchanged in urine) ([1]; verinurad 2.5 mg with febuxostat 80 mg): 15.5 µg
fe0-24 ([1]; verinurad 5 mg + febuxostat 40 mg): 0.657 (0.444 to 0.970) %
fe0-24 ([1]; verinurad 5 mg + febuxostat 80 mg): 0.640 (0.392 to 1.05) %
fe0-24 ([1]; verinurad 10 mg + febuxostat 40 mg): 0.810 (0.622 to 1.05) %
fe0-24 ([1]; verinurad 10 mg + febuxostat 80 mg): 1.03 (0.710 to 1.49) %
fe0-24 ([1]; verinurad 15 mg + febuxostat 40 mg): 0.692 (0.561 to 0.853) %
fe0-24 ([1]; verinurad 15 mg + febuxostat 80 mg): 0.816 (0.493 to 1.35) %
fe0-24 ([1]; verinurad 20 mg + febuxostat 40 mg): 0.717 (0.542 to 0.949) %
Verinurad Ae0-24 (amount excreted unchanged in urine) ([1]; verinurad 20 mg with febuxostat 40 mg): 143 µg
sUA lowering in humans (humans): significant sUA lowering

Cc1nc(-c2ccc(OCC(C)C)c(C#N)c2)sc1C(=O)O [febuxostat]
Emax, maximum percent decrease in sUA from baseline (adults with gout [2]; febuxostat 40 mg alone): 42%
Emax, maximum percent decrease in sUA from baseline (adults with gout [2]; febuxostat 80 mg alone): 55%
Mean maximum urinary uric acid excretion rate (ReUR) compared with baseline (adults with gout [3]; febuxostat 40 and 80 mg alone): reduced below baseline
Influence on FEUA (adults with gout [3]; febuxostat 40 or 80 mg administered alone): did not influence
Influence on CLUR (adults with gout [3]; febuxostat 40 or 80 mg administered alone, data not shown): did not influence
Increase in mean excretion of hypoxanthine (adults with gout [4]): 527%
Increase in mean excretion of xanthine (adults with gout [4]): 1965%
GMR AUC0-24 [5, 7]: 94.2 (88.1 to 101) %
GMR Cmax [5, 7]: 91.2 (69.3 to 120) %
GMR AUC0-24 [5, 8]: 92.4 (89.0 to 95.8) %
GMR Cmax [5, 8]: 85.6 (75.7 to 96.7) %
GMR AUC0-24 [5, 9]: 94.1 (89.4 to 99.0) %
GMR Cmax [5, 9]: 114 (92.0 to 141) %
GMR AUC0-24 [5, 10]: 98.6 (94.5 to 103) %
GMR Cmax [5, 10]: 146 (130 to 165) %
GMR AUC0-24 [5, 11]: 89.3 (82.8 to 96.3) %
GMR Cmax [5, 11]: 89.9 (68.8 to 117) %
GMR AUC0-24 [5, 12]: 94.2 (90.7 to 97.9) %
GMR Cmax [5, 12]: 101 (87.9 to 116) %
GMR AUC0-24 [5, 13]: 92.9 (84.1 to 103) %
GMR Cmax [5, 13]: 123 (88.3 to 173) %
Febuxostat exposures alone vs in combination with verinurad ([5]; febuxostat 40 or 80 mg): equivalence
TEAE of severe intensity (adults with gout [6]): a severe case of hypertriglyceridaemia
